Mcl1 Bid PPI: disrupts binding of human Mcl-1 to Bid peptide; TR-FRET Mcl-1/Bid-Dy647 peptide binding, 1536-well; AID 1021; Q07820; actives 0.97% (n = 220,000); inhibition, % at 21.7 µM;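 active means compounds that cut the binding signal by more than half at the single screening dose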;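 further: His-tagged Mcl-1 with europium anti-His antibody binding Bid BH3 peptide; 0% = Mcl-1 plus peptide wells and 100% = peptide-only wells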
Target sequence (Q07820 whole entry, looked up): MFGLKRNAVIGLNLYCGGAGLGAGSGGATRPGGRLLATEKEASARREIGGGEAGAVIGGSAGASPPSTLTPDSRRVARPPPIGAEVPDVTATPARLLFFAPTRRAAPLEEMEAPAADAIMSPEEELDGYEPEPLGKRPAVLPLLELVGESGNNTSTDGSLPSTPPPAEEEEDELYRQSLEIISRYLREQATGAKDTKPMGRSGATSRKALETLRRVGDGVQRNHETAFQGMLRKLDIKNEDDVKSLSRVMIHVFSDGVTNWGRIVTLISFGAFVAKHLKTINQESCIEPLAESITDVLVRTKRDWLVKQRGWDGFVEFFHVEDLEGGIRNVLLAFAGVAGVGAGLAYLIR
Bim-Mcl-1: inhibitors of Bim-Mcl-1 interaction, human; Bead-based flow cytometry, Bim peptide-Mcl-1 binding; inhibition, % at 10 µM; actives 0.1% (n = 190,000); AID 1009; in the data active means inhibition above about 40%;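 further: 0% = no compound tracer wells and 100% = peptide blocker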
Mcl1 Noxa PPI: disrupts binding of human Mcl-1 to Noxa peptide; Q07820; actives 1.5% (n = 220,000); TR-FRET Mcl-1/Noxa peptide binding, 2 h; inhibition, % at 21.7 µM;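 active means compounds that cut the protein-peptide binding signal by more than 50% relative to plate controls in a single-dose test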;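 further: His-tagged Mcl-1 with rhodamine Noxa BH3 peptide and terbium anti-His antibody; 0% = Mcl-1 plus Noxa peptide wells and 100% = peptide-only wells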
RBBP9 inhibitor: inhibitors of human serine hydrolase RBBP9. O75884. recombinant RBBP9, FP-Rh probe fluorescence polarization. inhibition, % at 7.94 µM. actives 0.2% (n = 220,000);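 active means inhibition above the campaign mean of all tested compounds plus 3 SD, cut at about 14% in these data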;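 further: plate controls were DMSO wells with RBBP9 for no effect and wells lacking RBBP9 protein for full effect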
Target sequence (O75884 whole entry, looked up): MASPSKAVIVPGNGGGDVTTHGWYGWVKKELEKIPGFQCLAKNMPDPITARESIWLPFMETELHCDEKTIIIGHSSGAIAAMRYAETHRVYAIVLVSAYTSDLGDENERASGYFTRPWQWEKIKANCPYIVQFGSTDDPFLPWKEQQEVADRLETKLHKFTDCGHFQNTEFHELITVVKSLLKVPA
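Measured by: FP readout at 525/598 nm; material: recombinant human RBBP9; also added: Serine-hydrolase probe FP-Rh, 375 nM pre-mixing; medium: Tris buffer pH 8.0, NaCl, Pluronic; replication: one well per compound; doses: one concentration, 7.94 µM nominal, 0.794% DMSO; timing: preincubation 30 min plus labeling 45 min at 25 °C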
MCL1-BIM inh: disrupts human MCL1 binding to BIM-BH3 peptide; Q07820; GST-MCL1 / FITC-Bim-BH3 fluorescence polarization; inhibition, % at 10.9 µM; actives 0.68% (n = 320,000); AID 2057;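 active means inhibition above the mean inhibition of all tested compounds plus 3 SD, set per campaign, cut at about 40% in these data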;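 further: 0% = DMSO wells and 100% = unlabeled Bim-BH3 peptide control; higher means more loss of mP so more displacement of Bim peptide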
EBV gp42 inh: EBV gp42 inhibition; Q1HVG2; Fluorescence polarization binding assay, mP read-out; inhibition, % (tested at 21.74 µM); actives 0.42% (n = 220,000); in the data active means inhibition above about 50%
The depositor's hits bear a star; . = no result given; ! = a repeat was not active. Only some compounds are listed: those with a hit (about 2.2% of all), similar ones and a draw of the others.

SMILES | Mcl1 Bid PPI | Bim-Mcl-1 | Mcl1 Noxa PPI | RBBP9 inhibitor | MCL1-BIM inh | EBV gp42 inh
COc1ccc(S(=O)(=O)N2CCCOC2CNC(=O)C(=O)NCCc2ccco2)cc1 (configuration not stated) | . | . | . | . | -3 | .
N[C@@H](Cc1cc(I)c(Oc2ccc(O)c(I)c2)c(I)c1)C(=O)O | 66*! | 0 | 105*! | -13 | 17 | -2
Cc1[nH]c(=O)[nH]c(=O)c1CSCC(=O)OCC(=O)Nc1ccccn1 | 33 | . | 35 | 3 | 15 | 51*
COC(=O)c1cc2c(-c3ccccc3)cc3ccccn3c-2c1C(=O)OC | -62 | 0 | -10 | -4 | 48* | 61*
CC(=O)Oc1cccc(N2C(=O)c3cccc4c([N+](=O)[O-])ccc(c34)C2=O)c1 | . | . | . | . | 23 | .
O=C(C1=NN(c2ccccc2)C2C(=O)N(c3ccccc3Cl)C(=O)C12)c1ccccc1 (configuration not stated) | -48 | -8 | -40 | -9 | -16 | 53*
COc1cc(C=Nc2cccc(C)c2)c(O)c([N+](=O)[O-])c1 | -81 | 53* | 39 | -5 | 13 | 9
COc1ccc(S(=O)(=O)C(C#N)c2nc3ccccc3nc2N2CCC(C)CC2)cc1 (configuration not stated) | . | . | . | . | 47* | .
O=C(N=Nc1c(O)[nH]c2ccccc12)c1cc(-c2ccc(F)cc2)n[nH]1 | 37 | -2 | 52* | -9 | 7 | 61*
COc1ccc(OC)c(-c2nc(C(N)=O)c3[nH]c(=O)n(-c4ccc(F)cc4)c3n2)c1 | 66* | 1 | 67* | -5 | -2 | -10
N#Cc1c2ccc(O)cc2n2ccccc12 | -12 | 11 | 43 | 0 | 44* | 36
COc1ccccc1CCC(=O)NCCCn1ccc2ccccc21 | . | . | . | . | -8 | .
O=C(NCc1nnc(SCC(=O)N2CCCC2)o1)c1c(F)cccc1Cl | -6 | -4 | -3 | -5 | 9 | -9
COc1cc(CNc2ccc(N3CCCC3)cc2)ccc1OCc1ccccc1F | -106 | 1 | 57* | -3 | 8 | 10
CCOC(=O)[C@H]1NN=C(C(=O)OC)[C@@H]1c1ccccc1 | -28 | -3 | -5 | -4 | 0 | 10
CNC(=O)COC(=O)/C=C/c1nc2ccccc2s1 | -10 | 2 | -4 | -4 | 3 | -10
COc1cc(C(=O)OCn2nnc3ccccc3c2=O)cc(OC)c1OC | 62* | 0 | 15 | -4 | 6 | -9
O=C(Cn1ncc2c3ccccc3n(Cc3ccccc3)c2c1=O)NCCCN1CCCC1=O | . | . | . | . | 5 | .
CCCOc1ccccc1OCC(=O)Nc1cc(Cl)ccc1-n1cncn1 | . | . | . | . | 0 | .
COc1ccccc1C(=O)NCCC(=O)Nc1ccc(S(=O)(=O)N2CCC(C)CC2)cc1 | . | . | . | . | 1 | .
CC(=O)c1ccc(NC(=S)NN2C(C)CCCC2C)cc1 (configuration not stated) | 6 | 0 | 9 | -13 | 7 | 6
CN1C2C=C3C(C#N)=C(N)C(C#N)(C#N)[C@@H](c4ccsc4)[C@@H]3C1CC2 (some centres not stated) | -17 | 53* | 10 | -6 | 30 | -4
COc1cc2c(cc1OC)-c1cc(NC3CCCCC3)nc(=O)n1CC2 | -13 | 8 | 10 | -5 | -4 | -2
CCCCc1c(C)nc2c(OC)cccc2c1SCCC(=O)O | 6 | 0 | 52* | -8 | 8 | -1
c1ccc2cc3[nH]c(CN4CCOCC4)nc3cc2c1 | -1 | -3 | 10 | -1 | -2 | -29
SMILES | Mcl1 Bid PPI | Bim-Mcl-1 | Mcl1 Noxa PPI | RBBP9 inhibitor | MCL1-BIM inh | EBV gp42 inh
CN(C)c1ccc(NC(=O)COC(=O)Cn2nnc3ccccc32)cc1 | -25 | -5 | 71* | -5 | 4 | -11
C/C(N)=C(/C#N)C(=O)CSc1nnc(Nc2ccccc2)s1 | 7 | 0 | 16 | -2 | -7 | 124*
CCC1c2ccc(C)n2CCN1C(=O)Nc1ccc(F)cc1 (configuration not stated) | -13 | -5 | 4 | -3 | 42* | -1
CS(=O)(=O)N(CCC#N)Cc1ccc(/C=C2\C(=O)Nc3ccccc32)o1 | -30 | 1 | 2 | -10 | 3 | 0
CCCN1CCC(NC(=S)Nc2ccc(C(=O)OCC)cc2)CC1 | 84* | -5 | 0 | -2 | 5 | -11
O=C(NC1CCCC1)c1csc2c1CCCC2 | 100* | 3 | 11 | -2 | 5 | -10
CC(C)c1[nH]nc2c1C(c1cccnc1)C(C#N)=C(N)O2 (configuration not stated) | 92* | -2 | 3 | 4 | 0 | -29
CCCC[C@H](CN[C@@H](CNC)[C@H](C)CC)NCCC12CCC(CC1)C2 | . | . | . | . | 5 | .
COc1ccc(NC(=O)/C(C#N)=C\c2ccc(Br)o2)cc1 | -75 | . | 17 | 0 | 15 | 33
COc1ccccc1C1/C(=C(\O)c2ccc3c(c2)OCCO3)C(=O)C(=O)N1CCCn1ccnc1 (configuration not stated) | . | . | . | . | 8 | .
CCC1CCCCN1C(=O)CSc1nc2ncccc2[nH]1 (configuration not stated) | . | . | . | . | 2 | .
O=C(C1=NN(c2ccccc2)C2C(=O)N(c3ccccc3)C(=O)C12)c1ccccc1 (configuration not stated) | -22 | 10 | -123 | -2 | 1 | 59*
CCCc1cc(SCC(=O)Nc2c(C)n(C)n(-c3ccccc3)c2=O)n2c(nc3ccccc32)c1C#N | 66* | 2 | -50 | 10 | 0 | -15
COc1ccc(CNc2ncnc3cc(Cl)ccc23)cc1OC | 3 | -2 | 15 | -6 | . | 8
O=C(c1cc(-c2ccc(Cl)cc2)nc2ccccc12)N1CCOCC1 | . | . | . | . | 2 | .
Nc1nc(Cl)cc(N2CCCC2)n1 | -26 | 3 | 3 | -7 | 1 | 0
CCN(CC)C(=O)CSc1ncnc2sccc12 | 0 | -6 | -13 | -2 | -35 | 42
Cn1c2c(c(=O)n(C)c1=O)C1c3cc(Cl)ccc3OCC1CO2 (configuration not stated) | 96* | 0 | 2 | -5 | 3 | -10
O=S(=O)(c1ccc(Oc2ccc(-c3nnco3)cc2)nc1)N1CCC(Cc2ccccc2)CC1 | 59* | -1 | -75 | -4 | -5 | -7
COC(=O)C1CCN(C(=O)CSc2nnc(-c3ccccc3)o2)CC1 | . | . | . | . | 1 | .
COc1ccc([N+](=O)[O-])cc1N(CC(=O)N1CCN(Cc2ccccc2)CC1)S(C)(=O)=O | . | . | . | . | 7 | .

Assay outcomes from PubChem.
